We go through one compound from ChEMBL document CHEMBL4354879, “Bioisosteric Discovery of NPA101.3, a Second-Generation RET/VEGFR2 Inhibitor Optimized for Single-Agent Polypharmacology” (J Med Chem, 2020).

The target of data set [1] is High affinity nerve growth factor receptor (Homo sapiens, UniProt P04629). Put plainly: Inhibition of recombinant human His-tagged TRKA cytoplasmic domain (441 to 796 residues) expressed in baculovirus expression system using peptide substrate preincubated for 60 mins followed by substrate addition by microfluidic assay.
Chain of High affinity nerve growth factor receptor (P04629 whole entry, the tested form may be a part, canonical isoform): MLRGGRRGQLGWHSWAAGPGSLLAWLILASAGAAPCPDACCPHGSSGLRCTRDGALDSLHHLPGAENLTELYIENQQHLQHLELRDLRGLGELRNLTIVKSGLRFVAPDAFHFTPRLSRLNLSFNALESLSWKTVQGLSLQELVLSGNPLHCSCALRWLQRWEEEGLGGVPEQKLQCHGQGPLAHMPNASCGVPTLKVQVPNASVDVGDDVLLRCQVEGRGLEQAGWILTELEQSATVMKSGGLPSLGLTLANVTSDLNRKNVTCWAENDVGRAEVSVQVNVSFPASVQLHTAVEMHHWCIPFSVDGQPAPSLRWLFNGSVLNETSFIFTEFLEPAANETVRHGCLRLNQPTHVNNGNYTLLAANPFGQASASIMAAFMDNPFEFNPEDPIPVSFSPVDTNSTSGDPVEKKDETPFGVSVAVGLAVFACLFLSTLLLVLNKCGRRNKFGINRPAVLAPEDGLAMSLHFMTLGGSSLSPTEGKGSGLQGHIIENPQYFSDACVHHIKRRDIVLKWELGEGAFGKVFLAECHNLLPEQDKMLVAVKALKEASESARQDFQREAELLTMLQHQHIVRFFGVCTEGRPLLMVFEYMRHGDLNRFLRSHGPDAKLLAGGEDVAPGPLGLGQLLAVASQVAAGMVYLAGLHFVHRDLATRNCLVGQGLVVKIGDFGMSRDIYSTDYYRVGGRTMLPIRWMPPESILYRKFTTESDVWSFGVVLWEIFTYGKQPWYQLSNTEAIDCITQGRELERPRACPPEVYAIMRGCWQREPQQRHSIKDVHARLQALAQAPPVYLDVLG
The subject of data set [2] is Proto-oncogene tyrosine-protein kinase receptor Ret (Homo sapiens), P07949 [C634R]. Description: Inhibition of RET isoform 9 C634R mutant (unknown origin) expressed in rat Rat1 assessed as reduction in RET phosphorylation at Y1062 residue at 0.3 nM measured after 2 hrs by Western blot analysis. Type of data set: cell-based. In outline:
(§1)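 RAT1 fibroblasts expressing RET-9 C634R, serum-starved, treated 2 h with 0.1–10.0 nM; 50 μg lysate blotted for RET pY905 and pY1062, normalized to total RET; ECL detection.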
(In general: In western blotting, separated proteins are transferred to a membrane and probed.)

For data set [3] the test system is unchanged. Put plainly: Inhibition of RET isoform 9 C634R mutant (unknown origin) expressed in rat Rat1 assessed as reduction in RET phosphorylation at Y1062 residue at 3 nM measured after 2 hrs by Western blot analysis. Type of data set: cell-based. Put shortly:
as §1

Data set [4] has as its system Proto-oncogene tyrosine-protein kinase receptor Ret (Homo sapiens), P07949 [M918T]. Put plainly: Inhibition of RET isoform 9 M918T mutant (unknown origin) expressed in rat Rat1 assessed as reduction in RET phosphorylation at Y905 residue at 1 to 100 nM measured after 2 hrs by Western blot analysis. Type of data set: cell-based. In outline: (§2)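 Serum-starved RAT1 (RET point mutants) or NIH3T3 (RET rearrangements) cells expressing short RET-9 isoform, treated 2 h; 50 μg total lysate immunoblotted with anti-phospho-Y1062 and anti-phospho-Y905 RET antibodies, normalized to total RET; ECL detection. Compound from 50 mM DMSO stock diluted in growth medium.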

The test system of data set [5] is Proto-oncogene tyrosine-protein kinase receptor Ret (Homo sapiens), P07949 [A883F]. Put plainly: Inhibition of RET isoform 9 A883F mutant (unknown origin) expressed in rat Rat1 assessed as reduction in RET phosphorylation at Y905 residue at 1 to 100 nM measured after 2 hrs by Western blot analysis. In kind it is cell-based. Put shortly:
as §2

In data set [6] the test system is Proto-oncogene tyrosine-protein kinase receptor Ret (Homo sapiens), P07949 [V804L]. Description: Inhibition of RET isoform 9 V804L mutant (unknown origin) expressed in rat Rat1 assessed as reduction in RET phosphorylation at Y905 residue at 1 to 100 nM measured after 2 hrs by Western blot analysis. Type of data set: cell-based. In outline: as §2
Chain of Proto-oncogene tyrosine-protein kinase receptor Ret (Homo sapiens), P07949 [V804L] (P07949 whole entry V804L, canonical isoform): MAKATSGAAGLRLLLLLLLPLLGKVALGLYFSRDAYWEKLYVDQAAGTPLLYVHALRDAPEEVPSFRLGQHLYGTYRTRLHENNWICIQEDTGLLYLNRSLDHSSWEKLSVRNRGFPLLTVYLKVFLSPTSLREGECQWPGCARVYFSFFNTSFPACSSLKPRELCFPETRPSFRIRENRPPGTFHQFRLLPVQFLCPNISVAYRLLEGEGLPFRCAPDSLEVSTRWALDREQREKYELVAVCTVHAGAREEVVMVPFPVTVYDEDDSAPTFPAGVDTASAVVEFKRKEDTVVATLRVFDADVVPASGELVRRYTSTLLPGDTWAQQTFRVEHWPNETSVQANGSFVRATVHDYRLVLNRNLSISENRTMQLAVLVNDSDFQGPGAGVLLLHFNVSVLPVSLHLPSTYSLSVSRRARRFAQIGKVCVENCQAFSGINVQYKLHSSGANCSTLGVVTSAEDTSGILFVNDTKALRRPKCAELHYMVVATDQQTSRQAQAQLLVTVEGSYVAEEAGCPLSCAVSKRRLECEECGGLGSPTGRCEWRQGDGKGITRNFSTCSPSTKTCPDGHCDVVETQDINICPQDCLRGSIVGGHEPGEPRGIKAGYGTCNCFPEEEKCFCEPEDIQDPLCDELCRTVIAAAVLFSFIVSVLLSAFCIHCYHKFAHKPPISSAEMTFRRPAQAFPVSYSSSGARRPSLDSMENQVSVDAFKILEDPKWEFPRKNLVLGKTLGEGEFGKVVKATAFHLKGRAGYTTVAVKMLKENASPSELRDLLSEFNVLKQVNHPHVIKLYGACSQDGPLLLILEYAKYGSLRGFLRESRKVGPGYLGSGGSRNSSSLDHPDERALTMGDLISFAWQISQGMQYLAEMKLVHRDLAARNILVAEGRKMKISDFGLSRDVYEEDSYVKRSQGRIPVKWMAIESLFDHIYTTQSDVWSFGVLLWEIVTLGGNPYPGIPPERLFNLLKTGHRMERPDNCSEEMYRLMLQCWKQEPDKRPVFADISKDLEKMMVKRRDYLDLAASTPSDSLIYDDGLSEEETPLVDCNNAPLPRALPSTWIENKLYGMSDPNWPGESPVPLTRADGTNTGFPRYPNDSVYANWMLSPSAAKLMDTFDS
For data set [7], the species on record is Homo sapiens. Put plainly: Inhibition of CCDC6/RET isoform 9 (unknown origin) expressed in mouse NIH/3T3 cells assessed as reduction in RET phosphorylation at Y905 residue at 1 to 100 nM measured after 2 hrs by Western blot analysis. Type of data set: cell-based. Put shortly:
as §2

The target of data set [8] is Vascular endothelial growth factor receptor 2 (Homo sapiens, UniProt P35968). Put plainly: Inhibition of recombinant human VEGFR2 expressed in HEK293 cells assessed as reduction in VEGFA-induced VEGFR2 autophosphorylation at 1 to 10 nM preincubated for 2 hrs followed by VEGFA-stimulation and measured after 15 mins by Western blot analysis. In kind it is cell-based. Put shortly:
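HEK293 transiently transfected with human VEGFR2; 36 h post-transfection serum-starved 12 h, compound or vehicle 2 h, then VEGFA 100 ng/mL for 15 min; lysates blotted for phospho-VEGFR2, normalized to total VEGFR2.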

For data set [9], the target named is T1, SHC-transforming protein 1 (Homo sapiens) (UniProt P29353).
T1 sequence (whole entry): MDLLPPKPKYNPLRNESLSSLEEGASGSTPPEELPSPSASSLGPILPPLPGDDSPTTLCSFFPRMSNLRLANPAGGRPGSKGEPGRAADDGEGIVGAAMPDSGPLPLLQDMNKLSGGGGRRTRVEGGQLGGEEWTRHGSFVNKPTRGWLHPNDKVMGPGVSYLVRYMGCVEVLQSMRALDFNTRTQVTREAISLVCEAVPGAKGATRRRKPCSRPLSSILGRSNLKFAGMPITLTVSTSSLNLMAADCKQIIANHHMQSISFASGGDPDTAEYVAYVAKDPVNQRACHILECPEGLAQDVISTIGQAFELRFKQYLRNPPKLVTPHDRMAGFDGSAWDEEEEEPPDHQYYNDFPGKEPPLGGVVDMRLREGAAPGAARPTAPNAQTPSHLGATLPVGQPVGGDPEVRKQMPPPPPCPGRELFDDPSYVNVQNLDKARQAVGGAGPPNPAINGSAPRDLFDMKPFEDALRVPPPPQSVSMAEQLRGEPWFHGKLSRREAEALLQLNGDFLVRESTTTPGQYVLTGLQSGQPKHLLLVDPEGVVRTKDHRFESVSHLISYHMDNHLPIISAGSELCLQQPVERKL
Description: Effect on SHC phosphorylation in RET deficient human A549 cells at 1 to 100 nM measured after 2 hrs by western blot analysis. In kind it is cell-based.

The subject of data set [10] is Proto-oncogene tyrosine-protein kinase receptor Ret (Homo sapiens), P07949 [C634R]. Put plainly: Inhibition of RET […] C634R mutant (unknown origin) expressed in mouse BAF3 cells assessed as reduction in RET phosphorylation at Y1062 residue at 0.3 to 30 nM measured after 2 hrs by Western blot analysis. In kind it is cell-based. Put shortly:
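Ba/F3 cells stably expressing long-isoform RET-51 mutants (electroporation), cultured in RPMI/10% FCS without IL-3; RET phosphorylation read by Western blot with anti-phospho-Y905 and anti-phospho-Y1062 antibodies, ECL detection.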

Data set [11] addresses T1, SHC-transforming protein 1 (Homo sapiens). Put plainly: Effect on SHC phosphorylation in RET deficient human 8505C cells at 1 to 100 nM measured after 2 hrs by western blot analysis. In kind it is cell-based.
A short description of data set [12]: Cytotoxicity against RET deficient human Nthy-ori 3-1 cells supplemented with fresh medium containing compound for every 2 to 3 days measured during compound dosing. In kind it is cell-based. Put shortly: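 Human RET-negative lines were seeded in six-well plates at 10000 cells/well, in 5% FCS (Nthy-ori-3-1) or 10% FCS (BCPAP, 8505-C, CALU-1, A549, PC-9). Drug or vehicle was added the day after plating, with medium changed every 2–3 days. Cells were counted every 2–3 days. IC50 was fitted from the last day of the growth curves.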

Data set [13] is described as follows: Drug metabolism in BALB/c nu/nu mouse assessed as formation of demethylated metabolite at 10 mg/kg, po measured after 1 to 4 hrs by LC-MS analysis. In kind it is ADME, organism-based. Conditions: in vivo.
Data set [14] in a line: Toxicity in BALB/c nu/nu mouse assessed as change in calcium level at 10 mg/kg, po administered daily for 7 days. In kind it is organism-based. Conditions: in vivo, 168 h.
A short description of data set [15]: Toxicity in BALB/c nu/nu mouse assessed as change in phosphorus level at 10 mg/kg, po administered daily for 7 days. Type of data set: organism-based. Conditions: in vivo, 168 h.
Data set [16] deals with Mus musculus. Put plainly: In vivo inhibition of RET isoform 9 C634Y mutant transfected in mouse NIH/3T3 cells implanted BALB/c nu/nu mouse assessed as reduction in MAPK phosphorylation at 3 mg/kg, po administered once daily via gavage for 2 days measured 3 hrs post-last dose by Western blot analysis.
Data set [17] relates to Mus musculus. Description: In vivo inhibition of RET isoform 9 C634Y mutant transfected in mouse NIH/3T3 cells implanted BALB/c nu/nu mouse assessed as reduction in SHC phosphorylation in tumor at 1 mg/kg, po administered once daily via gavage for 3 days measured 3 hrs post-last dose by Western blot analysis.

The source made the active and inactive calls. The rule behind the calls is not given here.

Chain of Proto-oncogene tyrosine-protein kinase receptor Ret (Homo sapiens), P07949 [C634R] (P07949 whole entry C634R, canonical isoform): as the sequence (P07949 whole entry V804L, canonical isoform) above, with C634R, L804V counted along it
Chain of Vascular endothelial growth factor receptor 2 (P35968 whole entry): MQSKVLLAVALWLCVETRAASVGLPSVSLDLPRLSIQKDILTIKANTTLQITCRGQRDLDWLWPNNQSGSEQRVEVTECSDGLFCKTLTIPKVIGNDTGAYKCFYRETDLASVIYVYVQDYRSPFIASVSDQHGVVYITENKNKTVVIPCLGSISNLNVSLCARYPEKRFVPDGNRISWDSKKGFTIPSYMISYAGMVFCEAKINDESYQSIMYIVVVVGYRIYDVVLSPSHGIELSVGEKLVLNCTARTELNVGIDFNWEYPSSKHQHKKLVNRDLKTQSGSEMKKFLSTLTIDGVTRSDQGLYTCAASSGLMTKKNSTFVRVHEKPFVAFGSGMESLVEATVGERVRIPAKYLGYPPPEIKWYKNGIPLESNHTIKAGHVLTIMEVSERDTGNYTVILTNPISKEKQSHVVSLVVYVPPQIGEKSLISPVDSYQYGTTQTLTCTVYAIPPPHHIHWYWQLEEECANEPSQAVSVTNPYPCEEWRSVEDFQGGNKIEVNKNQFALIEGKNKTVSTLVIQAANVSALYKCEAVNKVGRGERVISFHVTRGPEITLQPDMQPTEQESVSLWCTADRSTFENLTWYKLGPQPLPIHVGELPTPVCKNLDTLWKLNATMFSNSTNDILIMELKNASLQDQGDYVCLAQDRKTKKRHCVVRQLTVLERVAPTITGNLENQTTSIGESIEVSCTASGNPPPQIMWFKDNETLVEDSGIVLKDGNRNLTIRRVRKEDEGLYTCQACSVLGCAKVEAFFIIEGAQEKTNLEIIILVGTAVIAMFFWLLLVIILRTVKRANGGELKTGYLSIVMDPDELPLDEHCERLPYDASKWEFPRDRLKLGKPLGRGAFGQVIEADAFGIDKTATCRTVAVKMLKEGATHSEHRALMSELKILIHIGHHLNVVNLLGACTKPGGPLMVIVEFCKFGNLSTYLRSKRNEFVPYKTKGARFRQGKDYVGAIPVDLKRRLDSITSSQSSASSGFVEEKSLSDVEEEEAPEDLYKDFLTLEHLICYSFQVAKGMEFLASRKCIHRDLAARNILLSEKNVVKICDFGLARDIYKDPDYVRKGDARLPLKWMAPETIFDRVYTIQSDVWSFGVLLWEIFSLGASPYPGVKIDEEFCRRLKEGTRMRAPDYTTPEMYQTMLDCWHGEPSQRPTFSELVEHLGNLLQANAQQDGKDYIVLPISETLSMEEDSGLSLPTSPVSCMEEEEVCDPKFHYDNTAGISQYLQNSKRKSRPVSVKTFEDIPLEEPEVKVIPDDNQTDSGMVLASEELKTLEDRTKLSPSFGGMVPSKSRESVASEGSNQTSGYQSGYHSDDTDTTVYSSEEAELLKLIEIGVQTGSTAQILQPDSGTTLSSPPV
Chain of Proto-oncogene tyrosine-protein kinase receptor Ret (Homo sapiens), P07949 [A883F] (P07949 whole entry A883F, canonical isoform): as the sequence (P07949 whole entry V804L, canonical isoform) above, with L804V, A883F counted along it
Chain of Proto-oncogene tyrosine-protein kinase receptor Ret (Homo sapiens), P07949 [M918T] (P07949 whole entry M918T, canonical isoform): as the sequence (P07949 whole entry V804L, canonical isoform) above, with L804V, M918T counted along it

As for `CC(C)(C)c1cc(NC(=O)Cc2ccc(-n3cnc4cc(-c5ccc(S(C)(=O)=O)cc5)ccc43)cc2)no1`, the IC50 – broadly, the concentration needed to halve the response being measured – in data set [1] is 32 nM; in data set [12] it was greater than 100 nM. Besides, the inhibition entry in [2], in data set [4], in [5], in data set [6], in [7] and in [8] was “Active” throughout. The inhibition result in [10], in data set [16] and in data set [17] was “Active” in each case. Also, the inhibition (in general, the share of the control response that was lost under treatment) in data set [3] stood at 100%. Further, the outcome in data set [9] and in data set [11] was inactive. Also, the Drug metabolism result in data set [13] was “Metabolite_Notdetected”. Further, the Activity result in data set [14] and in data set [15] was “Non-Toxic” each time.
